Data set [1] concerns Radical scavenging activity. Briefly: Antioxidant activity assessed as DPPH radical scavenging activity. Format: functional. The arrangement: concentration or dose not given beside the values. Summed up: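 Scavenging of DPPH radical measured by ESR. Reaction mixtures contain 1.0 mM dpph and 1.0 mM 5-NI, both prepared in acetonitrile. The control contains no 5-NI. Signal recorded 1 min after the start of the reaction at microwave frequency 9.72 GHz and power 20 mW.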
In general terms: Loss of DPPH colour is used to gauge radical scavenging.

For data set [2], the system named is Trypanosoma cruzi. Nature of the data set: Antitrypanosomal activity against Trypanosoma cruzi CL Brener epimastigotes after 5 days. It is filed as functional, organism-based. The settings on record: 120 h. Summed up:
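CL Brener epimastigotes grown at 28 °C in BHI–Tryptose with 5% FBS. Stationary-phase (10-day) cells inoculated at 1 × 10⁶ cells/mL into medium with drug from a DMSO stock (final DMSO ≤0.4%); control contains 0.4% DMSO. Growth followed by A600. Inhibition at day 5 is computed from the day 0 and day 5 absorbances relative to control. IC50 is the concentration reducing the absorbance ratio to 50%.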

In the next data set the test system is Caco-2. Nature of the data set: Cytotoxicity against human Caco-2 cells at 25 uM by MTT assay. The settings on record: caco-2, 25 µM. It is filed as cell-based. Summed up:
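Caco-2 cells kept in DMEM-F12 with 10% FBS, penicillin and streptomycin at 37 °C, 5% CO₂. Cells plated at 5 × 10⁴ cells/mL, then exposed to compound in PBS for 2 h. After washing, cells incubated with 0.5 mg/mL MTT for 120 min at 37 °C. Formazan dissolved in DMSO for 10 min at 37 °C and read at 540 nm.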
For orientation: Tetrazolium assays rely on reduction of a dye to a coloured formazan, in cell work by metabolically active cells.

Data set [3] deals with Trypanosoma cruzi. Briefly: Inhibition of parasitic respiration in Trypanosoma cruzi tulahuen epimastigotes assessed as oxygen uptake at 0.42 mM relative to control. It is filed as functional.
The test system of data set [4] is Trypanosoma cruzi. Briefly: Inhibition of parasitic respiration in Trypanosoma cruzi tulahuen epimastigotes assessed as oxygen uptake at 0.208 mM relative to control. Format: functional.
In data set [5] the test system is Trypanosoma cruzi. Briefly: Inhibition of parasitic respiration in Trypanosoma cruzi tulahuen epimastigotes assessed as oxygen uptake at 2 mM relative to control. It is filed as functional.
The test system of data set [6] is Trypanosoma cruzi. Nature of the data set: Inhibition of parasitic respiration in Trypanosoma cruzi tulahuen epimastigotes assessed as oxygen uptake at 0.83 mM relative to control. Format: functional.
Data set [7] deals with Trypanosoma cruzi. Nature of the data set: Inhibition of parasitic respiration in Trypanosoma cruzi tulahuen epimastigotes assessed as oxygen uptake at 0.104 mM relative to control. It is filed as functional.

Consider 20 molecules from ChEMBL document CHEMBL1153109, “New potent 5-nitroindazole derivatives as inhibitors of Trypanosoma cruzi growth: synthesis, biological evaluation, and mechanism of action studies” (Bioorg Med Chem, 2009).

Some results are limits rather than exact numbers.

Broadly, the IC50 is the point on the concentration scale where inhibition reaches its midpoint. `COc1nn(CCN(C(C)C)C(C)C)c2ccc([N+](=O)[O-])cc12`: the Activity in data set [1] is less than 30%. The same molecule yielded an IC50 in the data set with Trypanosoma cruzi [2] of more than 25 µM. In the data set on Caco-2, this molecule displayed a Cytotoxicity of 15%.
On the same counts, the results for `COc1nn(CCN(C)C)c2ccc([N+](=O)[O-])cc12` are less than 30%, more than 25 µM and 15%.
Taken in the same sequence, the figures for `COc1nn(CCN2CCCCC2)c2ccc([N+](=O)[O-])cc12` were less than 30%, more than 25 µM and 10%.
On the same counts, the results for `O=[N+]([O-])c1ccc2c(c1)c(OCc1ccccc1)nn2CCCCCN1CCCCCC1` are more than 40%, 10.5 µM and 25%.
Consider `CN(C)CCn1nc(OCc2ccccc2)c2cc([N+](=O)[O-])ccc21`, for which the Activity in data set [1] is less than 30%. Half-maximal inhibition in the data set on Trypanosoma cruzi [2] (IC50) was put at 25 µM. In addition, the Oxygen uptake at 420 µM in the data set with Trypanosoma cruzi [3] is 51%. Also, in the data set on Trypanosoma cruzi [4], the Oxygen uptake at 208 µM was 64%. In the data set with Caco-2, the Cytotoxicity is recorded as 12%.
Take `COc1nn(CCN2CCOCC2)c2ccc([N+](=O)[O-])cc12`: the Activity in data set [1] was less than 30%. Further, the IC50 with Trypanosoma cruzi [2] is more than 25 µM. The molecule also had a Cytotoxicity in the data set on Caco-2 of 0%.
For the molecule `COc1nn(CCCBr)c2ccc([N+](=O)[O-])cc12`, the Activity in data set [1] was less than 30%. In the data set on Trypanosoma cruzi [2], this molecule came in with an IC50 of 67.8 µM.
Regarding `O=[N+]([O-])c1ccc2c(c1)c(OCc1ccccc1)nn2CCCCCCBr`, the Oxygen uptake at 2000 µM in the data set with Trypanosoma cruzi [5] is 100%. Also, the Oxygen uptake at 830 µM with Trypanosoma cruzi [6] is 100%. The Activity in data set [1] is less than 30%. Moreover, it took 19.3 µM to reach half-maximal inhibition in the data set on Trypanosoma cruzi [2] (IC50). The Oxygen uptake at 420 µM with Trypanosoma cruzi [3] was found to be 100%.
In the case of `CN(C)CCCCCCn1nc(OCc2ccccc2)c2cc([N+](=O)[O-])ccc21`, in data set [1], the Activity was more than 40%. Moreover, the Oxygen uptake at 104 µM with Trypanosoma cruzi [7] amounted to 100%. In the data set on Trypanosoma cruzi [2], this molecule returned an IC50 of 9.4 µM. Moreover, in the data set on Trypanosoma cruzi [3], the Oxygen uptake at 420 µM turned out to be 52%. For the same molecule, the Oxygen uptake at 208 µM with Trypanosoma cruzi [4] worked out at 59%. In addition, the Cytotoxicity in the data set with Caco-2 came out at 40%.
`CCN(CC)CCn1nc(OCc2ccccc2)c2cc([N+](=O)[O-])ccc21`: the Activity in data set [1] is less than 30%. In the data set on Trypanosoma cruzi [2], this molecule had an IC50 of 11.3 µM. The molecule further displayed a Cytotoxicity with Caco-2 of 30%.
Take `O=[N+]([O-])c1ccc2c(c1)c(OCc1ccccc1)nn2CCCCCBr`: in the data set on Trypanosoma cruzi [5], the Oxygen uptake at 2000 µM turned out to be 38%. Moreover, in the data set on Trypanosoma cruzi [6], the Oxygen uptake at 830 µM turned out to be 100%. Moreover, in data set [1], the Activity is less than 30%. For the same molecule, 20.7 µM corresponded to half-maximal inhibition in the data set with Trypanosoma cruzi [2] (IC50). In addition, in the data set with Trypanosoma cruzi [3], the Oxygen uptake at 420 µM was determined as 100%.
`O=[N+]([O-])c1ccc2c(c1)c(OCc1ccccc1)nn2CCCCCCN1CCCCC1`: the Activity in data set [1] is less than 30%. The midpoint of inhibition in the data set with Trypanosoma cruzi [2], the IC50, lay at 7.4 µM. This molecule also yielded a Cytotoxicity in the data set with Caco-2 of 33%.
Turning to `O=[N+]([O-])c1ccc2c(c1)c(OCc1ccccc1)nn2CCCCCN1CCc2ccccc2C1`, the Activity in data set [1] is less than 30%. Further, it took 12.9 µM to reach half-maximal inhibition with Trypanosoma cruzi [2] (IC50). In addition, the Cytotoxicity in the data set with Caco-2 was determined as 15%.
Taken in the same sequence, the figures for `CC(C)N(CCn1nc(OCc2ccccc2)c2cc([N+](=O)[O-])ccc21)C(C)C` were less than 30%, 9.2 µM and 0%.
Taken in the same sequence, the figures for `COc1nn(CCCN(C)C)c2ccc([N+](=O)[O-])cc12` were less than 30%, more than 25 µM and 29%.
On the same counts, the results for `O=[N+]([O-])c1ccc2c(c1)c(OCc1ccccc1)nn2CCCCCN1CCCC1` are less than 30%, 7.5 µM and 25%.
In the case of `O=[N+]([O-])c1ccc2c(c1)c(OCc1ccccc1)nn2CCN1CCCCC1`, in data set [1], the Activity is less than 30%. This molecule also had an IC50 with Trypanosoma cruzi [2] of 8.4 µM. In addition, in the data set with Caco-2, the Cytotoxicity came to 27%.
Take `O=[N+]([O-])c1ccc2c(c1)c(OCc1ccccc1)nn2CCN1CCOCC1`: the Activity in data set [1] was less than 30%. The IC50 in the data set with Trypanosoma cruzi [2] was more than 25 µM. In addition, the Cytotoxicity in the data set on Caco-2 was determined as 0%.
Taken in the same sequence, the figures for `CCN(CC)CCn1nc(OC)c2cc([N+](=O)[O-])ccc21` were less than 30%, more than 25 µM and 0%.
Take `COc1nn(CCCN2CCCCC2)c2ccc([N+](=O)[O-])cc12`: the Activity in data set [1] is less than 30%. In the data set with Trypanosoma cruzi [2], the concentration for half-maximal inhibition (IC50) is more than 25 µM. The molecule also gave a Cytotoxicity in the data set with Caco-2 of 0%.
